Calls of active or inactive are those of the source. The rule behind the calls is not given here.
Tests used:
SF3B1 pre-mRNA [1] = experiment: Modulation of splicing in SF3B1 pre-mRNA in human HCT-116 cells assessed as intron 13 retention level at 8.6 uM incubated for 4 hrs by qRT-PCR analysis; assay type: functional, cell-based; conditions: filed as modulator
Method in brief: (§1)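 HCT-116 cells in supplemented McCoy's 5a, compound added from DMSO stock to a final 0.5% DMSO, 4 h at a single standardized concentration per analogue. Total RNA isolated and DNase-treated (1 µg). qPCR used 2.5 µM each primer on 5 ng cDNA, 40 cycles. Intron retention was computed by the 2^-CT method relative to GAPDH and expressed versus untreated cells set to 1.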

SF3A3 pre-mRNA [2] = experiment: Modulation of splicing in SF3A3 pre-mRNA in human HCT-116 cells assessed as intron 5 retention level at 8.6 uM incubated for 4 hrs by qRT-PCR analysis; assay type: functional, cell-based; conditions: filed as modulator; method in brief: as §1
HCT-116 [3] = experiment: Modulation of splicing in PLK-1 pre-mRNA in human HCT-116 cells assessed as effect on exon 3 inclusion at 8.6 uM incubated for 4 hrs by qRT-PCR analysis; assay type: functional, cell-based; conditions: filed as modulator
DNAJB1 pre-mRNA [4] = experiment: Modulation of splicing in DNAJB1 pre-mRNA in human HCT-116 cells assessed as intron 2 retention level at 8.6 uM incubated for 4 hrs by qRT-PCR analysis; assay type: functional, cell-based; conditions: filed as modulator
HCT-116 [5] = experiment: Modulation of splicing in MCL-1L pre-mRNA in human HCT-116 cells assessed as intron 5 retention at 100 to 500 nM incubated for 24 hrs by qRT-PCR analysis; assay type: functional, cell-based; conditions: dose 100-500 nM
Method in brief: (§2)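 HCT-116 cells in supplemented McCoy's 5a with 0.5% DMSO, treated 24 h at 100, 250 or 500 nM; untreated cells as control. Total RNA isolated, 1 µg DNase I-treated, reverse transcribed. qPCR on 5 ng cDNA with 2.5 µM each primer, 40 cycles of 95 °C 30 s, 55 °C 60 s, 72 °C 60 s. Splice-event primers for intron retention or exon skipping; SF2 primers measure total expression. 2^-CT method relative to GAPDH, untreated set at 1.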

SF3A3 pre-mRNA [6] = experiment: Modulation of splicing in SF3A3 pre-mRNA in human HCT-116 cells assessed as intron 5 retention at 100 to 500 nM incubated for 24 hrs by qRT-PCR analysis; assay type: functional, cell-based; conditions: dose 100-500 nM; method in brief: as §2
SF3A1 pre-mRNA [7] = experiment: Modulation of splicing in SF3A1 pre-mRNA in human HCT-116 cells assessed as intron 6 retention level at 8.6 uM incubated for 4 hrs by qRT-PCR analysis; assay type: functional, cell-based; conditions: filed as modulator
[8] = Cytotoxicity against human HCT-116 cells assessed as cell growth inhibition incubated for 72 hrs by MTS assay; assay type: toxicity, cell-based
Method in brief: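 HCT-116 cells (ATCC; split every other day, no more than five generations, mycoplasma-tested) plated at 5 × 10³ cells/well in supplemented McCoy's 5a and grown 24 h at 37 °C, 5% CO₂. Compound added from DMSO (0.5% DMSO final) for 72 h. Cells washed with PBS, MTS reagent added for 2 h at 37 °C, A490 read against A690. GI₅₀ fitted from dose curves of 3 biological replicates.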

HCT-116 [9] = experiment: Cytotoxicity against human HCT-116 cells assessed as reduction in cell viability at 500 nM incubated for 24 hrs by MTS assay; assay type: toxicity, cell-based; conditions: hct-116, 24 h, 0.5 µM
Method in brief: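 HCT-116 cells plated at 5 × 10³ cells/well in supplemented McCoy's 5a and grown 24 h at 37 °C, 5% CO₂. Compound given at 500 nM, the top dose of the 24 h splicing series, in 0.5% DMSO for 24 h. Cells washed with PBS, MTS reagent added for 2 h at 37 °C, A490 read against A690.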

SF3B2 pre-mRNA [10] = experiment: Modulation of splicing in SF3B2 pre-mRNA in human HCT-116 cells assessed as intron 10 retention level at 8.6 uM incubated for 4 hrs by qRT-PCR analysis; assay type: functional, cell-based; conditions: filed as modulator; method in brief: as §1
SF3B1 pre-mRNA [11] = experiment: Modulation of splicing in SF3B1 pre-mRNA in human HCT-116 cells assessed as intron 13 retention at 100 to 500 nM incubated for 24 hrs by qRT-PCR analysis; assay type: functional, cell-based; conditions: dose 100-500 nM
Method in brief: (§3)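 HCT-116 cells in supplemented McCoy's 5a with 0.5% final DMSO were treated for 24 h at 100, 250 or 500 nM. Total RNA isolated and DNase-treated (1 µg). qPCR used 2.5 µM each primer on 5 ng cDNA, 40 cycles. Intron retention was computed by the 2^-CT method relative to GAPDH and expressed versus untreated cells set to 1.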

DNAJB1 pre-mRNA [12] = experiment: Modulation of splicing in DNAJB1 pre-mRNA in human HCT-116 cells assessed as intron 2 retention at 100 to 500 nM incubated for 24 hrs by qRT-PCR analysis; assay type: functional, cell-based; conditions: dose 100-500 nM; method in brief: as §2
AURKA pre-mRNA [13] = experiment: Modulation of splicing in AURKA pre-mRNA in human HCT-116 cells assessed as effect on exon 4 skipping at 8.6 uM incubated for 4 hrs by qRT-PCR analysis; assay type: functional, cell-based; conditions: filed as modulator
SF3A1 pre-mRNA [14] = experiment: Modulation of splicing in SF3A1 pre-mRNA in human HCT-116 cells assessed as intron 6 retention at 100 to 500 nM incubated for 24 hrs by qRT-PCR analysis; assay type: functional, cell-based; conditions: dose 100-500 nM; method in brief: as §2
SF3B2 pre-mRNA [15] = experiment: Modulation of splicing in SF3B2 pre-mRNA in human HCT-116 cells assessed as intron 10 retention at 100 to 500 nM incubated for 24 hrs by qRT-PCR analysis; assay type: functional, cell-based; conditions: dose 100-500 nM; method in brief: as §3
HCT-116 [16] = experiment: Cytotoxicity against human HCT-116 cells assessed as reduction in cell viability at 8.6 uM incubated for 4 hrs by MTS assay; assay type: toxicity, cell-based; conditions: hct-116, 4 h
SF3A1 pre-mRNA [17] = experiment: Modulation of splicing in SF3A1 pre-mRNA in human HCT-116 cells assessed as intron 6 retention level at 44 nM incubated for 4 hrs by qRT-PCR analysis; assay type: functional, cell-based; conditions: filed as modulator
AURKA pre-mRNA [18] = experiment: Modulation of splicing in AURKA pre-mRNA in human HCT-116 cells assessed as effect on exon 4 skipping at 44 nM incubated for 4 hrs by qRT-PCR analysis; assay type: functional, cell-based; conditions: filed as modulator
SF3B1 pre-mRNA [19] = experiment: Modulation of splicing in SF3B1 pre-mRNA in human HCT-116 cells assessed as intron 13 retention level at 44 nM incubated for 4 hrs by qRT-PCR analysis; assay type: functional, cell-based; conditions: filed as modulator; method in brief: as §1
HCT-116 [20] = experiment: Cytotoxicity against human HCT-116 cells assessed as reduction in cell viability at 44 nM incubated for 4 hrs by MTS assay; assay type: toxicity, cell-based; conditions: hct-116, 4 h, 0.044 µM
SF3A3 pre-mRNA [21] = experiment: Modulation of splicing in SF3A3 pre-mRNA in human HCT-116 cells assessed as intron 5 retention level at 44 nM incubated for 4 hrs by qRT-PCR analysis; assay type: functional, cell-based; conditions: filed as modulator
DNAJB1 pre-mRNA [22] = experiment: Modulation of splicing in DNAJB1 pre-mRNA in human HCT-116 cells assessed as intron 2 retention level at 44 nM incubated for 4 hrs by qRT-PCR analysis; assay type: functional, cell-based; conditions: filed as modulator
SF3B2 pre-mRNA [23] = experiment: Modulation of splicing in SF3B2 pre-mRNA in human HCT-116 cells assessed as intron 10 retention level at 44 nM incubated for 4 hrs by qRT-PCR analysis; assay type: functional, cell-based; conditions: filed as modulator; method in brief: as §1

## CC[C@H](OC)[C@@H](C)[C@H]1O[C@@H]1[C@H](O)[C@H](C)/C=C/C=C(\C)[C@H]1OC(=O)C[C@H](O)CC[C@@](C)(O)[C@H](OC(C)=O)/C=C/[C@@H]1C
SF3B1 pre-mRNA [1]
  Activity: < 3
SF3A3 pre-mRNA [2]
  Activity: < 3
HCT-116 [3]
  Activity: Active
DNAJB1 pre-mRNA [4]
  Activity: > 3
HCT-116 [5]
  Activity: inactive
SF3A3 pre-mRNA [6]
  Activity: inactive
SF3A1 pre-mRNA [7]
  Activity: > 3
[8]
  GI50 at 72 h: 0.588 µM
HCT-116 [9]
  Activity: Non-Toxic
SF3B2 pre-mRNA [10]
  Activity: > 3
SF3B1 pre-mRNA [11]
  Activity: inactive
DNAJB1 pre-mRNA [12]
  Activity: inactive
AURKA pre-mRNA [13]
  Activity: Active
SF3A1 pre-mRNA [14]
  Activity: inactive
SF3B2 pre-mRNA [15]
  Activity: inactive
HCT-116 [16]
  Activity: Non-Toxic

## CC[C@H](OC)[C@@H](C)[C@H]1O[C@@H]1[C@H](OC)[C@H](C)/C=C/C=C(\C)[C@H]1OC(=O)C[C@H](O)CC[C@@](C)(O)[C@@H](OC(C)=O)/C=C/[C@@H]1C
SF3A1 pre-mRNA [17]
  Activity: > 3
AURKA pre-mRNA [18]
  Activity: Active
SF3B1 pre-mRNA [19]
  Activity: < 3
HCT-116 [20]
  Activity: Non-Toxic
SF3A3 pre-mRNA [21]
  Activity: < 3
[8]
  GI50 at 72 h: 0.0026 µM
DNAJB1 pre-mRNA [22]
  Activity: > 3
HCT-116 [9]
  Activity: Non-Toxic
SF3B2 pre-mRNA [23]
  Activity: > 3

## CC[C@H](OC)[C@@H](C)[C@H]1O[C@@H]1[C@H](O)[C@H](C)/C=C/C=C(\C)[C@@H]1OC(=O)C[C@H](O)CC[C@@](C)(O)[C@@H](OC(C)=O)/C=C/[C@H]1C
[8]
  GI50 at 72 h: 41.3 µM

Source: ChEMBL document CHEMBL5338772, “Stereochemical Control of Splice Modulation in FD-895 Analogues” (J Med Chem, 2023)
